Experimental data of several laboratories.
rep papain-like protease: Replicase polyprotein 1ab, papain-like protease (rep, Severe acute respiratory syndrome coronavirus 2, UniProt P0DTD1)
rep helicase: Replicase polyprotein 1ab, helicase (rep, Severe acute respiratory syndrome coronavirus 2, UniProt P0DTD1)
MAOA: Amine oxidase [flavin-containing] A (MAOA, Homo sapiens, UniProt P21397)
ADRA1A: Alpha-1A adrenergic receptor (ADRA1A, Homo sapiens, UniProt P35348)

Structure (SMILES) | target | assay | endpoint | result
CCCC(C(=O)Nc1cc(NC2CNC2)ccc1C)n1cccc2nc(SCc3ccc(F)cc3)nc1-2 (stereo not shown) | rep papain-like protease | enzyme activity, inhibitor | IC50 | 1.48 µM
CSCCNc1nc(SCCC(F)(F)F)nc2c1ncn2[C@@H]1O[C@H](COP(=O)(O)OP(=O)(O)C(Cl)(Cl)P(=O)(O)O)[C@@H](O)[C@H]1O | rep helicase | enzyme activity, inhibitor | IC50 | > 100 µM
CCC(C(=O)Nc1cc(NC2COC2)ccc1C)n1cc(F)cc2nc(SCc3ccc(F)cc3)nc1-2 (stereo not shown) | rep papain-like protease | enzyme activity, inhibitor | IC50 | 0.436 µM
C#CCN(C)CCCCCCCCOc1cccc(CN(C)c2c3c(nc4ccc(F)cc24)CCCC3)c1 | MAOA | enzyme activity, inhibitor, fluorescence | IC50 | 61.3 µM
Brc1ccc2c(c1)C(c1ccccn1)=NCc1c(-c3cnco3)ncn1-2 | Translocator protein (Tspo, Rattus norvegicus, UniProt P16257) | ligand displacement, radioligand | Ki | 0.331 µM
CCC(C(=O)Nc1cc(NC2CCOC2)ccc1C)n1cc(Cl)cc2nc(SCc3ccc(F)cc3)nc1-2 (stereo not shown) | rep papain-like protease | enzyme activity, inhibitor | IC50 | 0.169 µM
C#CCN(C)CCOc1cccc(CN(C)c2c3c(nc4ccccc24)CCCC3)c1 | MAOA | enzyme activity, inhibitor, fluorescence | IC50 | 10.3 µM
COc1ccc2cc1Oc1ccc(cc1)C[C@H]1c3c(cc4c(c3Oc3cc5c(cc3OC)CCN(C)[C@@H]5C2)OCO4)CCN1C | rep helicase | enzyme activity, inhibitor | IC50 | 4.5 µM
COC(=O)c1cc(N(C)C(=O)c2ccn3ncc(-c4ccc(C(=O)O)cc4)c3c2)ccc1Cl | ADRA1A | cell-free assay | IC50 | > 30 µM
Cc1cc(Nc2ncc(Cl)c(Nc3ccccc3S(=O)(=O)C(C)C)n2)c(OC(C)C)cc1C1CCNCC1 | rep papain-like protease | enzyme activity, inhibitor, FRET | IC50 | 19.5 µM
C#CCN(C)CCCCCCOc1cccc(CN(C)c2c3c(nc4ccc(C)cc24)CCCC3)c1 | MAOA | enzyme activity, inhibitor, fluorescence | IC50 | 4.87 µM
CNC(=O)c1ccc(-c2cnn3ccc(C(=O)N(C)c4ccc(Cl)c(C(=O)OC)c4)cc23)cc1 | ADRA1A | cell-free assay | IC50 | > 30 µM
CCCNC(=O)[C@H]1O[C@@H]1C(=O)N[C@H](C(=O)N1CCC[C@H]1C(=O)O)[C@@H](C)CC | rep papain-like protease | enzyme activity, inhibitor, FRET | IC50 | 170 µM
